These results are taken from publication PMC10436028 (RSC Advances, 2023).

Common to all, as to assay type: cell-based
One experiment has as its system MCF-7 cell line. Briefly: MTT assay, breast cancer MCF-7 cell line. The conditions noted are these: Homo sapiens, MCF7, 48 h, read-out: IC50 against MCF-7. In outline: (§1)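 Test compound dissolved in PBS with 0.5% DMSO and diluted in the same solvent. Cells were grown in DMEM with 10% FBS and 1% penicillin-streptomycin at 37 °C, 5% CO2. They were trypsinised, seeded and held 48 h, then given fresh medium. Exposure was 15.62–500 μM for 48 h. MTT (0.5 mg.mL−1) ran 4 h, formazan was dissolved in DMSO, and A570 read. Six vehicle wells per plate served as control. Viability was computed, in triplicate, as mean ± SD.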
(In general: Formazan colour is commonly taken as a measure of viable cells.)

A further experiment has as its system HEK-293 cell line. Briefly: MTT toxicity assay, normal cell line HEK-293. The conditions noted are these: Homo sapiens, HEK293, 48 h, read-out: IC50 against HEK-293. In outline:
as §1

Another experiment deals with A-375 cell line. Nature of the experiment: MTT assay, melanoma A-375 cell line. The conditions noted are these: Homo sapiens, A-375, 48 h, read-out: IC50 against A-375. In outline:
as §1

By IC50 is commonly meant the concentration that inhibits the measured activity by half.

Each structure is given as a SMILES string.

For the compound `Cn1c(=O)c2c(nc(N3CCN(Cc4cn(CCCc5ccccc5)nn4)CC3)n2C)n(C)c1=O` [Compound 12d, 1,3,7-Trimethyl-8-(4-((1-(3-phenylpropyl)-1H-1,2,3-triazol-4-yl)methyl)piperazin-1-yl)-3,7-dihydro-1H-purine-2,6-dione], the IC50 with MCF-7 cell line, with HEK-293 cell line and in the experiment on A-375 cell line was over 500 µM in each case.
Turning to `CCCCCCCCCCn1cc(CN2CCN(c3nc4c(c(=O)n(C)c(=O)n4C)n3C)CC2)nn1` [Compound 12k, 8-(4-((1-Decyl-1H-1,2,3-triazol-4-yl)methyl)piperazin-1-yl)-1,3,7-trimethyl-3,7-dihydro-1H-purine-2,6-dione], the IC50 was 175 ± 3.2 µM in the experiment on MCF-7 cell line, over 500 µM with HEK-293 cell line and 367 ± 3.4 µM in the experiment on A-375 cell line.
Regarding `CCCCCCCn1cc(CN2CCN(c3nc4c(c(=O)n(C)c(=O)n4C)n3C)CC2)nn1` [Compound 12h, 8-(4-((1-Heptyl-1H-1,2,3-triazol-4-yl)methyl)piperazin-1-yl)-1,3,7-trimethyl-3,7-dihydro-1H-purine-2,6-dione], the IC50 in the experiment with MCF-7 cell line was 306 ± 1.8 µM; in the experiment with HEK-293 cell line, over 500 µM; with A-375 cell line, 498 ± 2 µM.
Regarding `Cn1c(=O)c2c(nc(N3CCN(Cc4cn(CCCN5C(=O)c6ccccc6S5(=O)=O)nn4)CC3)n2C)n(C)c1=O` [Compound 12n, 8-(4-((1-(3-(1,1-Dioxido-3-oxobenzo[d]isothiazol-2(3H)-yl)propyl)-1H-1,2,3-triazol-4-yl)methyl)piperazin-1-yl)-1,3,7-trimethyl-3,7-dihydro-1H-purine-2,6-dione], the IC50 with MCF-7 cell line, in the experiment with HEK-293 cell line and with A-375 cell line was over 500 µM in each case.
Turning to `CCCCCCCCn1cc(CN2CCN(c3nc4c(c(=O)n(C)c(=O)n4C)n3C)CC2)nn1` [Compound 12j, 1,3,7-Trimethyl-8-(4-((1-octyl-1H-1,2,3-triazol-4-yl)methyl)piperazin-1-yl)-3,7-dihydro-1H-purine-2,6-dione], the IC50 in the experiment with MCF-7 cell line was 245 ± 2.3 µM; with HEK-293 cell line, 418 ± 2.4 µM; in the experiment with A-375 cell line it was 323 ± 2.6 µM.
For `Cn1c(=O)c2c(nc(N3CCN(Cc4cn(Cc5ccccc5)nn4)CC3)n2C)n(C)c1=O` [Compound 12a, 8-(4-((1-Benzyl-1H-1,2,3-triazol-4-yl)methyl)piperazin-1-yl)-1,3,7-trimethyl-3,7-dihydro-1H-purine-2,6-dione], the IC50 with MCF-7 cell line, with HEK-293 cell line and in the experiment with A-375 cell line was over 500 µM in each case.
As for `CN(Cc1cnc2nc(N)nc(N)c2n1)c1ccc(C(=O)N[C@@H](CCC(=O)O)C(=O)O)cc1` [MTX, methotrexate, reference compound], the IC50 in the experiment on MCF-7 cell line was 343 ± 3.6 µM; with HEK-293 cell line, 199 ± 2.4 µM; with A-375 cell line, 418 ± 2 µM.
As to `Cc1ccc(Cn2cc(CN3CCN(c4nc5c(c(=O)n(C)c(=O)n5C)n4C)CC3)nn2)cc1` [Compound 12f, 1,3,7-Trimethyl-8-(4-((1-(4-methylbenzyl)-1H-1,2,3-triazol-4-yl)methyl)piperazin-1-yl)-3,7-dihydro-1H-purine-2,6-dione], the IC50 with MCF-7 cell line, with HEK-293 cell line and in the experiment with A-375 cell line was over 500 µM in each case.
On to `Cn1c(=O)c2c(nc(N3CCN(Cc4cn(C(c5ccccc5)c5ccccc5)nn4)CC3)n2C)n(C)c1=O` [Compound 12c, 8-(4-((1-Benzhydryl-1H-1,2,3-triazol-4-yl)methyl)piperazin-1-yl)-1,3,7-trimethyl-3,7-dihydro-1H-purine-2,6-dione], for which the IC50 with MCF-7 cell line, in the experiment with HEK-293 cell line and with A-375 cell line was over 500 µM each time.
Consider `CCOC(=O)CCCn1cc(CN2CCN(c3nc4c(c(=O)n(C)c(=O)n4C)n3C)CC2)nn1` [Compound 12g, Ethyl 4-(4-((4-(1,3,7-trimethyl-2,6-dioxo-2,3,6,7-tetrahydro-1H-purin-8-yl)piperazin-1-yl)methyl)-1H-1,2,3-triazol-1-yl)butanoate], for which the IC50 in the experiment with MCF-7 cell line, with HEK-293 cell line and in the experiment with A-375 cell line was over 500 µM throughout.
Regarding `Cn1c(=O)c2c(nc(N3CCN(Cc4cn(CC(=O)OCc5ccccc5)nn4)CC3)n2C)n(C)c1=O` [Compound 12b, Benzyl 2-(4-((4-(1,3,7-trimethyl-2,6-dioxo-2,3,6,7-tetrahydro-1H-purin-8-yl)piperazin-1-yl)methyl)-1H-1,2,3-triazol-1-yl)acetate], the IC50 in the experiment with MCF-7 cell line, with HEK-293 cell line and in the experiment with A-375 cell line was over 500 µM each time.
With `CCCCCCn1cc(CN2CCN(c3nc4c(c(=O)n(C)c(=O)n4C)n3C)CC2)nn1` [Compound 12i, 8-(4-((1-Hexyl-1H-1,2,3-triazol-4-yl)methyl)piperazin-1-yl)-1,3,7-trimethyl-3,7-dihydro-1H-purine-2,6-dione], the IC50 was found to be 260 ± 2.2 µM in the experiment on MCF-7 cell line, 371 ± 2.3 µM in the experiment with HEK-293 cell line and 371 ± 2.5 µM in the experiment on A-375 cell line.
For `Cn1c(=O)c2c(nc(N3CCN(Cc4cn(CCCCN5C(=O)c6ccccc6S5(=O)=O)nn4)CC3)n2C)n(C)c1=O` [Compound 12m, 8-(4-((1-(4-(1,1-Dioxido-3-oxobenzo[d]isothiazol-2(3H)-yl)butyl)-1H-1,2,3-triazol-4-yl)methyl)piperazin-1-yl)-1,3,7-trimethyl-3,7-dihydro-1H-purine-2,6-dione], the IC50 in the experiment with MCF-7 cell line, with HEK-293 cell line and in the experiment on A-375 cell line was over 500 µM in each case.
As to `Cn1c(=O)c2c(nc(N3CCN(Cc4cn(CCCCCN5C(=O)c6ccccc6C5=O)nn4)CC3)n2C)n(C)c1=O` [Compound 12l, 8-(4-((1-(5-(1,3-Dioxoisoindolin-2-yl)pentyl)-1H-1,2,3-triazol-4-yl)methyl)piperazin-1-yl)-1,3,7-trimethyl-3,7-dihydro-1H-purine-2,6-dione], the IC50 in the experiment on MCF-7 cell line, with HEK-293 cell line and in the experiment on A-375 cell line was over 500 µM each time.
On to `Cn1c(=O)c2c(nc(N3CCN(Cc4cn(CCc5ccccc5)nn4)CC3)n2C)n(C)c1=O` [Compound 12e, 1,3,7-Trimethyl-8-(4-((1-phenethyl-1H-1,2,3-triazol-4-yl)methyl)piperazin-1-yl)-3,7-dihydro-1H-purine-2,6-dione], for which the IC50 in the experiment with MCF-7 cell line, in the experiment with HEK-293 cell line and with A-375 cell line was over 500 µM throughout.
Turning to `Cn1c(=O)c2c(nc(N3CCN(Cc4cn(CCCCCN5C(=O)c6ccccc6S5(=O)=O)nn4)CC3)n2C)n(C)c1=O` [Compound 12o, 8-(4-((1-(5-(1,1-Dioxido-3-oxobenzo[d]isothiazol-2(3H)-yl)pentyl)-1H-1,2,3-triazol-4-yl)methyl)piperazin-1-yl)-1,3,7-trimethyl-3,7-dihydro-1H-purine-2,6-dione], the IC50 in the experiment on MCF-7 cell line, in the experiment on HEK-293 cell line and in the experiment with A-375 cell line was over 500 µM each time.
